ChEMBL document CHEMBL3758168, “Hybrid triazoles: Design and synthesis as potential dual inhibitor of growth and efflux inhibition in tuberculosis” (Eur J Med Chem, 2016)
In brackets after ≈: the same amount, converted by molar mass.

Experiments:
[1] = tested on: Mycolicibacterium smegmatis; test: Anti-tubercular activity against Mycobacterium smegmatis MC2 155 ATCC 700084 after 3 days by microdilution method; type: functional; details: MC2 155 ATCC 700084, 72 h
How it was run: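 M. smegmatis mc2155 grown in MB7H9 + 10% OADC at 37 °C with shaking to OD600 0.8. Inoculum set to 0.5 McFarland, diluted 1:100, and mixed 1:1 with two-fold serial dilutions in MB7H9. Plates incubated 3 days at 37 °C with growth and sterility controls. MIC taken as the lowest concentration with no visible growth.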

[2] = Cytotoxicity against human MDM assessed as cell viability after 3 days by Alamar blue dye-based fluorocytometric analysis relative to control; details: 72 h
[3] = tested on: Mycobacterium tuberculosis; test: Antibacterial activity against Mycobacterium tuberculosis H37Rv ATCC 27294T assessed as isoniazid MIC at 64 ug/ml after 7 days by microdilution checkerboard assay; type: functional; details: 168 h
How it was run: (§1)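 Two-dimensional checkerboard in H37Rv at 10^5 CFU/ml in MB7H9/OADC. Partner drug (amikacin, EtBr, isoniazid, ofloxacin or rifampin) two-fold serially diluted across columns 3-11. Test compound two-fold serially diluted down rows 2-6. Plates incubated 7 days at 37 °C, then MTT added overnight. […] Run in triplicate.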

[4] = tested on: Mycobacterium tuberculosis; test: Antibacterial activity against Mycobacterium tuberculosis H37Rv ATCC 27294T assessed as isoniazid MIC at 32 ug/ml after 7 days by microdilution checkerboard assay; type: functional; details: 168 h; how it was run: as §1
[5] = tested on: Mycobacterium tuberculosis; test: Antibacterial activity against Mycobacterium tuberculosis H37Rv ATCC 27294T assessed as ethidium bromide MIC at 32 ug/ml after 7 days by microdilution checkerboard assay; type: functional; details: 168 h; how it was run: as §1
[6] = tested on: Mycobacterium tuberculosis; test: Antibacterial activity against Mycobacterium tuberculosis H37Rv ATCC 27294T assessed as ethidium bromide MIC at 64 ug/ml after 7 days by microdilution checkerboard assay; type: functional; details: 168 h; how it was run: as §1
[7] = tested on: Mycobacterium tuberculosis; test: Antibacterial activity against Mycobacterium tuberculosis H37Rv ATCC 27294T assessed as ethidium bromide MIC at 1 ug/ml after 7 days by microdilution checkerboard assay; type: functional; details: 168 h; how it was run: as §1
[8] = tested on: Mycobacterium tuberculosis; test: Antibacterial activity against Mycobacterium tuberculosis H37Rv ATCC 27294T assessed as ethidium bromide MIC at 2 ug/ml after 7 days by microdilution checkerboard assay; type: functional; details: 168 h; how it was run: as §1
[9] = tested on: Mycobacterium tuberculosis; test: Antibacterial activity against Mycobacterium tuberculosis H37Rv ATCC 27294T assessed as ethidium bromide MIC at 4 ug/ml after 7 days by microdilution checkerboard assay; type: functional; details: 168 h; how it was run: as §1
[10] = tested on: Mycobacterium tuberculosis; test: Antibacterial activity against Mycobacterium tuberculosis H37Rv ATCC 27294T assessed as ethidium bromide MIC at 8 ug/ml after 7 days by microdilution checkerboard assay; type: functional; details: 168 h; how it was run: as §1
[11] = tested on: Mycobacterium tuberculosis; test: Antibacterial activity against Mycobacterium tuberculosis H37Rv ATCC 27294T assessed as ethidium bromide MIC at 16 ug/ml after 7 days by microdilution checkerboard assay; type: functional; details: 168 h; how it was run: as §1
[12] = tested on: Mycobacterium tuberculosis; test: Antibacterial activity against Mycobacterium tuberculosis H37Rv ATCC 27294T assessed as ofloxacin MIC at 32 ug/ml after 7 days by microdilution checkerboard assay; type: functional; details: 168 h; how it was run: as §1
[13] = tested on: Mycobacterium tuberculosis; test: Antibacterial activity against Mycobacterium tuberculosis H37Rv ATCC 27294T assessed as ofloxacin MIC at 64 ug/ml after 7 days by microdilution checkerboard assay; type: functional; details: 168 h; how it was run: as §1
[14] = tested on: Mycobacterium tuberculosis; test: Antibacterial activity against Mycobacterium tuberculosis H37Rv ATCC 27294T assessed as ofloxacin MIC at 1 ug/ml after 7 days by microdilution checkerboard assay; type: functional; details: 168 h; how it was run: as §1
[15] = tested on: Mycobacterium tuberculosis; test: Antibacterial activity against Mycobacterium tuberculosis H37Rv ATCC 27294T assessed as ofloxacin MIC at 2 ug/ml after 7 days by microdilution checkerboard assay; type: functional; details: 168 h; how it was run: as §1
[16] = tested on: Mycobacterium tuberculosis; test: Antibacterial activity against Mycobacterium tuberculosis H37Rv ATCC 27294T assessed as ofloxacin MIC at 4 ug/ml after 7 days by microdilution checkerboard assay; type: functional; details: 168 h; how it was run: as §1
[17] = tested on: Mycobacterium tuberculosis; test: Antibacterial activity against Mycobacterium tuberculosis H37Rv ATCC 27294T assessed as ofloxacin MIC at 8 ug/ml after 7 days by microdilution checkerboard assay; type: functional; details: 168 h; how it was run: as §1
[18] = tested on: Mycobacterium tuberculosis; test: Antibacterial activity against Mycobacterium tuberculosis H37Rv ATCC 27294T assessed as ofloxacin MIC at 16 ug/ml after 7 days by microdilution checkerboard assay; type: functional; details: 168 h; how it was run: as §1
[19] = tested on: Mycobacterium tuberculosis; test: Antibacterial activity against Mycobacterium tuberculosis H37Rv ATCC 27294T assessed as amikacin MIC at 32 ug/ml after 7 days by microdilution checkerboard assay; type: functional; details: 168 h; how it was run: as §1
[20] = tested on: Mycobacterium tuberculosis; test: Antibacterial activity against Mycobacterium tuberculosis H37Rv ATCC 27294T assessed as amikacin MIC at 64 ug/ml after 7 days by microdilution checkerboard assay; type: functional; details: 168 h; how it was run: as §1
[21] = tested on: Mycobacterium tuberculosis; test: Antibacterial activity against Mycobacterium tuberculosis H37Rv ATCC 27294T assessed as amikacin MIC at 1 ug/ml after 7 days by microdilution checkerboard assay; type: functional; details: 168 h; how it was run: as §1
[22] = tested on: Mycobacterium tuberculosis; test: Antibacterial activity against Mycobacterium tuberculosis H37Rv ATCC 27294T assessed as amikacin MIC at 2 ug/ml after 7 days by microdilution checkerboard assay; type: functional; details: 168 h; how it was run: as §1
[23] = tested on: Mycobacterium tuberculosis; test: Antibacterial activity against Mycobacterium tuberculosis H37Rv ATCC 27294T assessed as amikacin MIC at 4 ug/ml after 7 days by microdilution checkerboard assay; type: functional; details: 168 h; how it was run: as §1
[24] = tested on: Mycobacterium tuberculosis; test: Anti-tubercular activity against Mycobacterium tuberculosis H37Rv ATCC 27294T after 7 days by mircodilution method; type: functional; details: 168 h
How it was run: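 H37Rv grown static in MB7H9 + 10% OADC at 37 °C to OD600 0.8, then diluted to about 10^5 cells/ml. Mixed 1:1 with two-fold serial dilutions in MB7H9/OADC and incubated 7 days at 37 °C. MTT added to final 2.5% and plates incubated overnight. MIC is the lowest concentration with no colour change. Run in triplicate.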

[25] = tested on: Mycobacterium tuberculosis; test: Antibacterial activity against Mycobacterium tuberculosis H37Rv ATCC 27294T assessed as isoniazid MIC at 16 ug/ml after 7 days by microdilution checkerboard assay; type: functional; details: 168 h; how it was run: as §1
[26] = tested on: Mycobacterium tuberculosis; test: Antibacterial activity against Mycobacterium tuberculosis H37Rv ATCC 27294T assessed as isoniazid MIC at 8 ug/ml after 7 days by microdilution checkerboard assay; type: functional; details: 168 h; how it was run: as §1
[27] = tested on: Mycobacterium tuberculosis; test: Antibacterial activity against Mycobacterium tuberculosis H37Rv ATCC 27294T assessed as isoniazid MIC at 4 ug/ml after 7 days by microdilution checkerboard; type: functional; details: 168 h; how it was run: as §1
[28] = tested on: Mycobacterium tuberculosis; test: Antibacterial activity against Mycobacterium tuberculosis H37Rv ATCC 27294T assessed as isoniazid MIC at 2 ug/ml after 7 days by microdilution checkerboard assay; type: functional; details: 168 h; how it was run: as §1
[29] = tested on: Mycobacterium tuberculosis; test: Antibacterial activity against Mycobacterium tuberculosis H37Rv ATCC 27294T assessed as isoniazid MIC at 1 ug/ml after 7 days by microdilution checkerboard assay; type: functional; details: 168 h; how it was run: as §1
[30] = tested on: Mycobacterium tuberculosis; test: Antibacterial activity against Mycobacterium tuberculosis H37Rv ATCC 27294T assessed as amikacin MIC at 8 ug/ml after 7 days by microdilution checkerboard assay; type: functional; details: 168 h; how it was run: as §1
[31] = tested on: Mycobacterium tuberculosis; test: Antibacterial activity against Mycobacterium tuberculosis H37Rv ATCC 27294T assessed as amikacin MIC at 16 ug/ml after 7 days by microdilution checkerboard assay; type: functional; details: 168 h; how it was run: as §1
[32] = tested on: Mycobacterium tuberculosis; test: Antibacterial activity against Mycobacterium tuberculosis H37Rv ATCC 27294T assessed as rifampin MIC at 32 ug/ml after 7 days by microdilution checkerboard assay; type: functional; details: 168 h
How it was run: (§2)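 M. tuberculosis H37Rv grown in MB7H9 + 10% OADC at 37 °C to OD600 0.8; plates inoculated at 10^5 CFU/ml. Rifampicin two-fold serially diluted across columns, test compound two-fold diluted down rows (two-dimensional checkerboard). Sealed, 37 °C for seven days, then MTT added and incubated overnight. MIC read as no colour change. Triplicate.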

[33] = tested on: Mycobacterium tuberculosis; test: Antibacterial activity against Mycobacterium tuberculosis H37Rv ATCC 27294T assessed as rifampin MIC at 64 ug/ml after 7 days by microdilution checkerboard assay; type: functional; details: 168 h; how it was run: as §2
[34] = tested on: Mycobacterium tuberculosis; test: Antibacterial activity against Mycobacterium tuberculosis H37Rv ATCC 27294T assessed as rifampin MIC at 1 ug/ml after 7 days by microdilution checkerboard assay; type: functional; details: 168 h; how it was run: as §2
[35] = tested on: Mycobacterium tuberculosis; test: Antibacterial activity against Mycobacterium tuberculosis H37Rv ATCC 27294T assessed as rifampin MIC at 2 ug/ml after 7 days by microdilution checkerboard assay; type: functional; details: 168 h; how it was run: as §2
[36] = tested on: Mycobacterium tuberculosis; test: Antibacterial activity against Mycobacterium tuberculosis H37Rv ATCC 27294T assessed as rifampin MIC at 4 ug/ml after 7 days by microdilution checkerboard assay; type: functional; details: 168 h; how it was run: as §2
[37] = tested on: Mycobacterium tuberculosis; test: Antibacterial activity against Mycobacterium tuberculosis H37Rv ATCC 27294T assessed as rifampin MIC at 8 ug/ml after 7 days by microdilution checkerboard assay; type: functional; details: 168 h; how it was run: as §2
[38] = tested on: Mycobacterium tuberculosis; test: Antibacterial activity against Mycobacterium tuberculosis H37Rv ATCC 27294T assessed as rifampin MIC at 16 ug/ml after 7 days by microdilution checkerboard assay; type: functional; details: 168 h; how it was run: as §2

CCCSc1nnc(COc2ccccc2C2=NOC(c3ccc(Cl)cc3Cl)C2)n1NC(=O)c1ccccc1 (stereo not drawn)
MIC [1]: 2 µg/mL (≈ 3.43 µM) | IC50 [2]: 14.8 µg/mL (≈ 25.4 µM) | MIC [3]: 0.05 µg/mL | MIC [4]: 0.1 µg/mL | MIC [5]: 12.5 µg/mL | MIC [6]: 6.25 µg/mL | MIC [7]: 12.5 µg/mL | MIC [8]: 12.5 µg/mL | MIC [9]: 12.5 µg/mL | MIC [10]: 12.5 µg/mL | MIC [11]: 12.5 µg/mL | MIC [12]: 1 µg/mL | MIC [13]: 1 µg/mL | MIC [14]: 2 µg/mL | MIC [15]: 2 µg/mL | MIC [16]: 2 µg/mL | MIC [17]: 2 µg/mL | MIC [18]: 2 µg/mL | MIC [19]: 1 µg/mL | MIC [20]: 1 µg/mL | MIC [21]: 2 µg/mL | MIC [22]: 2 µg/mL | MIC [23]: 2 µg/mL | MIC [24]: 32 µg/mL (≈ 54.9 µM) | MIC [25]: 0.1 µg/mL | MIC [26]: 0.1 µg/mL | MIC [27]: 0.1 µg/mL | MIC [28]: 0.1 µg/mL | MIC [29]: 0.1 µg/mL | MIC [30]: 2 µg/mL | MIC [31]: 2 µg/mL | MIC [32]: 0.125 µg/mL | MIC [33]: 0.0312 µg/mL | MIC [34]: 0.5 µg/mL | MIC [35]: 0.25 µg/mL | MIC [36]: 0.25 µg/mL | MIC [37]: 0.25 µg/mL | MIC [38]: 0.25 µg/mL
